Measured values: paper PMC5774489 (OncoTargets and therapy, 2018)
Read-outs that look alike come from different tables or passages of the source.

Tests used:
Assay type in all cases: cell-based
[1] = system: B16F10 mouse melanoma cells; test: MTT antiproliferative activity, B16F10; settings: read-out: IC50, B16F10
Procedure, shortened: (§1)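 Cells were pre-incubated for 24 h at 37°C in 5% CO2. Medium was replaced with test compound at 10−4, 10−5, 10−6, 10−7 and 10−8 M for 72 h at 37°C. After a PBS wash, MTT was added for at least 4 h at 37°C and OD was read at 570 nm. IC50 (50% cell killing) came from percent viability versus log concentration; mean ± SEM, n=3.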

[2] = system: MCF-7 human breast cancer cells; test: MTT antiproliferative activity, MCF-7; settings: read-out: IC50, MCF-7
Procedure, shortened: as §1

[3] = system: HCT-116 human colon cancer cells; test: MTT antiproliferative activity, HCT-116; settings: read-out: IC50, HCT-116
Procedure, shortened: as §1

[4] = system: A549 human adenocarcinomic alveolar basal epithelial cells; test: MTT antiproliferative activity, A549; settings: read-out: IC50, A549
Procedure, shortened: as §1

[5] = system: HepG2 human hepatocarcinoma; test: MTT antiproliferative activity, HepG2; settings: read-out: IC50, HepG2
Procedure, shortened: as §1

[6] = system: Helf human embryonic lung fibroblast; test: MTT antiproliferative activity, Helf; settings: read-out: IC50, Helf, 72 h
Procedure, shortened: as §1

[7] = system: human normal liver cells (L02); test: MTT antiproliferative activity, L02; settings: read-out: IC50, L02, 72 h
Procedure, shortened: as §1

[8] = system: selected malignant cell lines (B16F10, MCF-7, HCT-116, A549, HepG2); test: MTT antiproliferative activity, selected malignant cell lines as a panel; settings: 72 h, read-out: IC50 values, range over the selected malignant cell lines
Procedure, shortened: as §1

[9] = MTT, mean ± SEM, n=3, normal cells

| Compound | IC50 ([1]; MTT, 72 h, concentration that caused 50% cell killing, mean ± SEM, n=3) [µM] | IC50 ([2]; MTT, 72 h, mean ± SEM, n=3) [µM] | IC50 ([3]; MTT, 72 h, mean ± SEM, n=3) [µM] | IC50 ([4]; MTT, 72 h, mean ± SEM, n=3) [µM] | IC50 ([5]; MTT, 72 h, mean ± SEM, n=3) [µM] | IC50 [6, 9] [µM] | IC50 [7, 9] [µM] | IC50 ([1]; Mus musculus, B16-F10, 72 h) [µM] | IC50 ([2]; Homo sapiens, MCF7, 72 h) [µM] | IC50 ([3]; Homo sapiens, HCT-116, 72 h) [µM] | IC50 ([4]; Homo sapiens, A549, 72 h) [µM] | IC50 ([5]; Homo sapiens, HepG2, 72 h) [µM] | IC50 ([6]; Homo sapiens, HELF) [µM] | IC50 ([7]; Homo sapiens) [µM] | IC50 [8] [µM] |
| --- | --- | --- | --- | --- | --- | --- | --- | --- | --- | --- | --- | --- | --- | --- | --- |
| N.N.[Cl][Pt][Cl] [Cisplatin] | 11.7 ± 0.95 | 7.83 ± 0.52 | 9.45 ± 1.04 | 12.7 ± 1.85 | 4.77 ± 0.62 | 21.8 ± 3.03 | 9.17 ± 0.83 |  |  |  |  |  |  |  |  |
| C=C(C)[C@@H]1CC[C@]2(C(=O)O)CC[C@]3(C)[C@H](CC[C@@H]4[C@@]5(C)CC[C@H](O)C(C)(C)[C@@H]5CC[C@]43C)[C@@H]12 [BA, Betulinic acid] |  |  |  |  |  |  |  | 27 ± 2.5 | 17.5 ± 1.72 | 27.3 ± 3.28 | 38.3 ± 5.9 | 30.4 ± 5.14 | 62 ± 8.61 | 96.3 ± 7.99 | 17.5 to 38.3 |
